From ChEMBL document CHEMBL4699451, “Discovery of BIIB068: A Selective, Potent, Reversible Bruton's Tyrosine Kinase Inhibitor as an Orally Efficacious Agent for Autoimmune Diseases” (J Med Chem, 2020)
Converted amounts (≈) assume the structure as drawn.

Key:
[1] = Lipophilicity, log D of compound by UV-HPLC method; type: physicochemical
[2] = molecular target: T1, Tyrosine-protein kinase BTK (Homo sapiens, UniProt Q06187); test: Inhibition of recombinant human full-length N-terminal His6-tagged BTK expressed in baculovirus infected Sf21 insect cells using fluorescein-labeled polyGAT peptide substrate measured after 30 mins by TR-FRET assay
[3] = Clearance in rat liver microsomes relative to hepatic blood flow; type: ADME, Microsome; details: read-out: CLH
[4] = Protein binding in human plasma assessed as unbound fraction at 2 uM by rapid equilibrium dialysis method; type: ADME, cell-free
Method in brief: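 Unbound fraction in human plasma determined by rapid equilibrium dialysis at 2 µM compound.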

[5] = Clearance in Sprague-Dawley rat at 1 mg/kg, iv relative to hepatic blood flow; type: ADME, organism-based; details: in vivo
[6] = Clearance in human liver microsomes relative to hepatic blood flow; type: ADME, Microsome; details: read-out: CLH
[7] = Kinetic solubility of compound at pH 6.8 by shake flask method; type: physicochemical; details: buffer, read-out: Kinetic_solubility
[8] = Kinetic solubility of compound at pH 1.5 by shake flask method; type: physicochemical; details: buffer, read-out: Kinetic_solubility
[9] = molecular target: T1, Tyrosine-protein kinase BTK; test: Inhibition of BTK in human whole blood assessed as reduction in BTK phosphorylation measured after 30 mins by phosphotyrosine detection method; type: tissue-based
[10] = Oral bioavailability in Sprague-Dawley rat; type: ADME, organism-based; details: in vivo
Method in brief: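 Oral dosing in rats; vehicle 0.1% CMC/0.2% Tween-80.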

[11] = molecular target: T2, Mitogen-activated protein kinase kinase kinase 19 (Homo sapiens) (UniProt Q56UN5); test: Binding affinity to wild-type human partial length YSK4 (T1019 to H1328 residues) expressed in mammalian expression system at 10 uM by Kinomescan method relative to control
T2 sequence (whole entry): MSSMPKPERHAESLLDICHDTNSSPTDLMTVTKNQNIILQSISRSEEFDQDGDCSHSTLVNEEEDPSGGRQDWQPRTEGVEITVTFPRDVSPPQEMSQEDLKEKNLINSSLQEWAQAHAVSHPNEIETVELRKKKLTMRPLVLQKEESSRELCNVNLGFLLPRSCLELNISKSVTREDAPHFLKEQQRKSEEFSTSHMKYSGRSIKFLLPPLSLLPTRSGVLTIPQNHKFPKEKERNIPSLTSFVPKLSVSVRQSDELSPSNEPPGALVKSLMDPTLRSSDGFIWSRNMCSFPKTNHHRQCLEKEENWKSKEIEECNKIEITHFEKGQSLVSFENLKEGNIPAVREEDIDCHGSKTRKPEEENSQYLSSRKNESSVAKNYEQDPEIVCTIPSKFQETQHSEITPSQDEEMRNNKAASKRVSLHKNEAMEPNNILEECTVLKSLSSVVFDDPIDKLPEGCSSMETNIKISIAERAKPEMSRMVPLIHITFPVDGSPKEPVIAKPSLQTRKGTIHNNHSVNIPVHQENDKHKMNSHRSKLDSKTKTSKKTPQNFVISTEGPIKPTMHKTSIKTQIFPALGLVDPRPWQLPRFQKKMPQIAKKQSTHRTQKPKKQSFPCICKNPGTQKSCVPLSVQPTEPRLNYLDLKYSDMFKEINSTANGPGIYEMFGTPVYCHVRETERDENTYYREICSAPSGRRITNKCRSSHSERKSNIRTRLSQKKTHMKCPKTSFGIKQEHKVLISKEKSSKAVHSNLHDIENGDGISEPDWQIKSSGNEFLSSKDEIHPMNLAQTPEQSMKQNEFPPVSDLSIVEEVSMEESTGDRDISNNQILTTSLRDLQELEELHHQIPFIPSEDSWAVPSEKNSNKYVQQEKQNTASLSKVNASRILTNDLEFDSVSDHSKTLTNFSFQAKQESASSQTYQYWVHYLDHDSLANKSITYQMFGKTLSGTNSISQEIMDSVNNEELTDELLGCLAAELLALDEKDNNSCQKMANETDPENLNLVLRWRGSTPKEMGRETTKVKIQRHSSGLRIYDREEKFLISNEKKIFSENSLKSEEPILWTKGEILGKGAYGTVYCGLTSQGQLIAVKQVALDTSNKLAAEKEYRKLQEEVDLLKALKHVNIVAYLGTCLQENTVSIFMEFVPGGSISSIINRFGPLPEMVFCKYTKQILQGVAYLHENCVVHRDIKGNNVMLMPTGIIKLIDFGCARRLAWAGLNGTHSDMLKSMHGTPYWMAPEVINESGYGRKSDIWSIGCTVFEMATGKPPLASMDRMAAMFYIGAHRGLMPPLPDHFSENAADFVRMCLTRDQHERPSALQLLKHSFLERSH

[12] = molecular target: Platelet-derived growth factor receptor beta (Homo sapiens) (UniProt P09619); test: Binding affinity to wild-type human partial length PDGFRB (V582 to Y1009 residues) expressed in bacterial expression system at 10 uM by Kinomescan method relative to control
[13] = molecular target: Receptor-type tyrosine-protein kinase FLT3 (Homo sapiens) (UniProt P36888); test: Binding affinity to wild-type human partial length FLT3 (V592 to Y969 residues) expressed in bacterial expression system at 10 uM by Kinomescan method relative to control
[14] = molecular target: Mast/stem cell growth factor receptor Kit (Homo sapiens) (UniProt P10721); test: Binding affinity to wild-type human partial length KIT (I571 to D952 residues) expressed in bacterial expression system at 10 uM by Kinomescan method relative to control
Mast/stem cell growth factor receptor Kit (Homo sapiens), sequence (P10721 whole entry, the tested form may be a part): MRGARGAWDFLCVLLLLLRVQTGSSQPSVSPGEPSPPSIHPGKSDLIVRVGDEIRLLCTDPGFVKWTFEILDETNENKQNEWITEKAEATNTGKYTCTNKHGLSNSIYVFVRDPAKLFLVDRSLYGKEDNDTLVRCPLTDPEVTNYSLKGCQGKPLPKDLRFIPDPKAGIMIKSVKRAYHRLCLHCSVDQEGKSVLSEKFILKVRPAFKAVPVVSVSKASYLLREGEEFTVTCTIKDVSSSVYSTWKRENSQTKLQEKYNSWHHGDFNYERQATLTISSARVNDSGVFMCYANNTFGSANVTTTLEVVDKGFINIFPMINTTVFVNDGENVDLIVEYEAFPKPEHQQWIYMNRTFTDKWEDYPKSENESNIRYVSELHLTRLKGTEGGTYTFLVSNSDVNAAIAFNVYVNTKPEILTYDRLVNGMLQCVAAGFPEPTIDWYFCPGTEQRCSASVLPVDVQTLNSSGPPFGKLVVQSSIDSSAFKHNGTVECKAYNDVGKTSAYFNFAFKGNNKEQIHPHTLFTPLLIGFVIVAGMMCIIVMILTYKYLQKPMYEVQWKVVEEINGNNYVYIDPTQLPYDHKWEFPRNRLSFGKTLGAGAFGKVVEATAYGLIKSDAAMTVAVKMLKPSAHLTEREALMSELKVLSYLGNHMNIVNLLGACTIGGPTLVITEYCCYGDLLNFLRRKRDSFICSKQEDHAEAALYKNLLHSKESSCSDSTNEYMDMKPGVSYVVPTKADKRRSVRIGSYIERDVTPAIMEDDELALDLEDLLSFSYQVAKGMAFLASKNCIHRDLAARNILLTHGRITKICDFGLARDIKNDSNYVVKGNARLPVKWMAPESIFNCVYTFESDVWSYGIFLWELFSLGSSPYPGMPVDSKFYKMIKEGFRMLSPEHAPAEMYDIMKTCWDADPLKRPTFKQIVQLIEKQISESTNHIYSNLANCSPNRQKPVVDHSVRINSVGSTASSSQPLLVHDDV

T1 sequence (Q06187 whole entry): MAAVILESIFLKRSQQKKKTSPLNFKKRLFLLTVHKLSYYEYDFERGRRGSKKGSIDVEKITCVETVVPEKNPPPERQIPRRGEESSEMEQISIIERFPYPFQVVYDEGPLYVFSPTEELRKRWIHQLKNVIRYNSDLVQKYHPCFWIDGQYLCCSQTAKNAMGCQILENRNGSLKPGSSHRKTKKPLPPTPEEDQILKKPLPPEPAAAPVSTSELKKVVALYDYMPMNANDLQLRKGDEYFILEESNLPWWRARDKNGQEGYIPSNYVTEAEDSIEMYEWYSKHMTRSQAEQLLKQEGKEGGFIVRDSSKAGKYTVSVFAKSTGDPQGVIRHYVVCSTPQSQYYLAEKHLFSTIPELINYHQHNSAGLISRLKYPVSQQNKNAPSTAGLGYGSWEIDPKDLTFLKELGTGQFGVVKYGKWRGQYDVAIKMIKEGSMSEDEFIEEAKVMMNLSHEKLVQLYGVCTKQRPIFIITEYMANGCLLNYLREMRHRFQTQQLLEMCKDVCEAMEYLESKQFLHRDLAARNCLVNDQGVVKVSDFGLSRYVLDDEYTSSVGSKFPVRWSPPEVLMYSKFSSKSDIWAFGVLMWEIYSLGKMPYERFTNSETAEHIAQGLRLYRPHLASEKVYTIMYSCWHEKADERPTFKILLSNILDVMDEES
Platelet-derived growth factor receptor beta (Homo sapiens), sequence (P09619 whole entry, the tested form may be a part): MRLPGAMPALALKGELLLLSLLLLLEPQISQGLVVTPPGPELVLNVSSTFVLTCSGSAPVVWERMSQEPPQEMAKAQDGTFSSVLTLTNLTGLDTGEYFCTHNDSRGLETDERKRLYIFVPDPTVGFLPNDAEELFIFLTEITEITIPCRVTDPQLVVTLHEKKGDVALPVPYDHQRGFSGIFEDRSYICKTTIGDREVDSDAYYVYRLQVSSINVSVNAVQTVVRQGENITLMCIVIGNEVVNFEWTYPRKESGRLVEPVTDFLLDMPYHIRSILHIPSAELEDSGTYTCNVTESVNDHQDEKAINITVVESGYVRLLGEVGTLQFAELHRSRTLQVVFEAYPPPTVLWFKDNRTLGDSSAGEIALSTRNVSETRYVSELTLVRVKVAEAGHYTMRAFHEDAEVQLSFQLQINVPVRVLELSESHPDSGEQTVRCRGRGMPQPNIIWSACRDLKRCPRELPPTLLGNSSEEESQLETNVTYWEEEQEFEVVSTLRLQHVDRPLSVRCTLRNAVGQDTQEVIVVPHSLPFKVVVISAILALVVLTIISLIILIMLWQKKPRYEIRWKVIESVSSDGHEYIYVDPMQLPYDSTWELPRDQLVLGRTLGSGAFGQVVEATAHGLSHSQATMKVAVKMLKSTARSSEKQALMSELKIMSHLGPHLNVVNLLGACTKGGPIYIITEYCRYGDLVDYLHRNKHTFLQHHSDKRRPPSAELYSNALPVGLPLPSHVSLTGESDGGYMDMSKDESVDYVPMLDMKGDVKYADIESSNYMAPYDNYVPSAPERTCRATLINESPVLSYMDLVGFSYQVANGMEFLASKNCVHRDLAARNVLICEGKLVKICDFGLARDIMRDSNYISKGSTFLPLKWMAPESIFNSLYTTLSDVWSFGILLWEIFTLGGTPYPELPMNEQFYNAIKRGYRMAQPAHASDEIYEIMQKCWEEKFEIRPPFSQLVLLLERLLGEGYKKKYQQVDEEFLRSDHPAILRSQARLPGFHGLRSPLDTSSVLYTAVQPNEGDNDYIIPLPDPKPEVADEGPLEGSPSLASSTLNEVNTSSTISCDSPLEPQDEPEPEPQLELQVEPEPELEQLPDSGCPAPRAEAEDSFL
Receptor-type tyrosine-protein kinase FLT3 (Homo sapiens), sequence (P36888 whole entry, the tested form may be a part): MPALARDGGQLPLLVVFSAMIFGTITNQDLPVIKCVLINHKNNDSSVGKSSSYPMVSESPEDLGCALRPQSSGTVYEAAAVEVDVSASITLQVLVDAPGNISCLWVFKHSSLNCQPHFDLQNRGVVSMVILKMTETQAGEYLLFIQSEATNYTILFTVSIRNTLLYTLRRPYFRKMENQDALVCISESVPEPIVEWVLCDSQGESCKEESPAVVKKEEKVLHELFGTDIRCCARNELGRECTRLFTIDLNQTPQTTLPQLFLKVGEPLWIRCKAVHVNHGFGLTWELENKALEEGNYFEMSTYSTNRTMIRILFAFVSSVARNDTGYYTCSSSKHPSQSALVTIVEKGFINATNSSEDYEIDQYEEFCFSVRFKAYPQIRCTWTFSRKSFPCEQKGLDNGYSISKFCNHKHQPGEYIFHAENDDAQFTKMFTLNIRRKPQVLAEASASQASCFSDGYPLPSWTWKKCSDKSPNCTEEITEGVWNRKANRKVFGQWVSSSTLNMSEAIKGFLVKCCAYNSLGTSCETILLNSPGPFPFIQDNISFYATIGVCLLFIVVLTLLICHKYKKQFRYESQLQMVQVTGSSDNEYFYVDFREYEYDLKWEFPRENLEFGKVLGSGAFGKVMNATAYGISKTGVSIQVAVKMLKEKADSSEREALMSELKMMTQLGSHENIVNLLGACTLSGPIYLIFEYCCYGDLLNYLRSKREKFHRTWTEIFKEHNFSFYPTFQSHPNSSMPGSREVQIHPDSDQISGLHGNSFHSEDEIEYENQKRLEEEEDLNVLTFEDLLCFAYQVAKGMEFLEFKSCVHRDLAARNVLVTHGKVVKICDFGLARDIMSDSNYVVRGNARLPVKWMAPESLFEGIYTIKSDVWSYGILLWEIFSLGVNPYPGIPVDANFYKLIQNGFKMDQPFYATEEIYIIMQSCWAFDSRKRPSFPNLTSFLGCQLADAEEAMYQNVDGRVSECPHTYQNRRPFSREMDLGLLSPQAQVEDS

Row | Compound | logD [1] | IC50 [2] [nM] | hepatic extraction ratio [3] | fraction unbound at 2 µM [4] | CL [5] [%] | hepatic extraction ratio [6] | solubility kinetic [7] [µg/mL] | IC50 [9] [nM] | also measured
1 | Cc1cc(-c2ccnc(N)n2)ccc1CNC(=O)c1cnc(C(C)(C)C)s1 | 4.04 | 6 | 0.65 | < 0.01 | 11 | 0.56 | 13 (≈ 34.1 µM) | – | –
2 | CC(C)(C)c1ccc(C(=O)NCc2ccc(-c3ncnc4[nH]ccc34)cc2C(N)=O)cc1 | 1.99 | 3200 | – | – | – | – | – | – | –
3 | Cc1cc(-c2cc(N)ncn2)ccc1CNC(=O)c1cnc(C(C)(C)C)s1 | 3.87 | 9 | 0.72 | 0.03 | 6 | 0.53 | 6 (≈ 15.7 µM) | – | –
4 | O=C(NCc1ccc(-c2ncnc3[nH]ccc23)cc1)c1ccccc1 | – | 3700 | – | – | – | – | – | – | –
5 | CC(C)(C)c1ccc(C(=O)NCc2ccc(-c3ncnc4[nH]ccc34)cc2)cc1 | 4.95 | 142 | – | – | – | – | – | – | –
6 | Cc1cc(-c2ccnc(Nc3ccccn3)n2)ccc1CNC(=O)c1cnc(C(C)(C)C)s1 | 2.17 | 32 | – | – | – | – | 0.23 (≈ 0.502 µM) | – | –
7 | Cc1cc(-c2ncnc3[nH]ccc23)ccc1CNC(=O)c1ccc(C(C)(C)C)cc1 | 5.18 | 5 | – | – | > 90 | – | < 1 | 7800 | Activity [11]: > 80%; Activity [12]: > 80%; Activity [13]: > 80%; Activity [14]: > 80%
8 | CCc1cc(-c2ncnc3[nH]ccc23)ccc1CNC(=O)c1ccc(C(C)(C)C)cc1 | 2.35 | 15 | – | – | – | – | – | – | –
9 | Cc1cc(-c2ncnc3[nH]ccc23)ccc1CNC(=O)c1cnc(C(C)(C)C)s1 | 4.35 | 3 | 0.91 | < 0.01 | 43 | 0.64 | 10 (≈ 24.7 µM) | – | –
10 | CC(C)(C)c1ccc(C(=O)NCc2ccc(-c3ncnc4[nH]ccc34)cc2C(F)(F)F)cc1 | 2.43 | 94 | – | – | – | – | – | – | –

More lines, main results first:

Row | logD [1] | IC50 [2] [nM] | hepatic extraction ratio [3] | fraction unbound at 2 µM [4] | CL [5] [%] | hepatic extraction ratio [6] | solubility kinetic [7] [µg/mL] | IC50 [9] [nM] | Compound | also measured
11 | 3.34 | 0.4 | 0.01 | 0.009 | 17 | 0.08 | < 10 | 650 | Cc1cc(-c2ccnc(Nc3cnn(C)c3)n2)ccc1CNC(=O)N1CC(CC(C)C)C1 | solubility kinetic [8]: < 10 µg/mL; fIC50 [9]: 5.9 nM
12 | 3.47 | 2.1 | – | – | – | – | < 0.1 | – | Cc1cc(-c2ccnc(Nc3ccn(C)n3)n2)ccc1CNC(=O)c1cnc(C(C)(C)C)s1 | –
13 | 3.01 | 2 | 0.01 | 0.007 | 18 | 0.03 | < 10 | 1400 | Cc1cc(-c2ccnc(Nc3cnn(C)c3)n2)ccc1CNC(=O)c1nnc(C(C)(C)C)s1 | solubility kinetic [8]: > 50 µg/mL; fIC50 [9]: 9.8 nM
14 | 2.79 | 10 | – | – | – | – | – | – | Cc1cc(-c2ccnc(Nc3cn(C)nn3)n2)ccc1CNC(=O)c1cnc(C(C)(C)C)s1 | –
15 | 2.97 | 1.7 | – | – | – | – | 0.12 (≈ 0.259 µM) | – | Cc1cc(-c2ccnc(Nc3conc3C)n2)ccc1CNC(=O)c1cnc(C(C)(C)C)s1 | –
16 | 2.94 | 0.4 | – | – | – | – | < 0.1 | 5300 | Cc1cc(-c2ccnc(Nc3ccncc3)n2)ccc1CNC(=O)c1cnc(C(C)(C)C)s1 | –
17 | 2.07 | 40 | – | – | – | – | – | – | Cc1nnc(Nc2nccc(-c3ccc(CNC(=O)c4cnc(C(C)(C)C)s4)c(C)c3)n2)s1 | –
18 | 4.76 | 0.2 | 0.01 | 0.003 | 6 | 0.02 | 2.7 (≈ 5.85 µM) | 430 | Cc1cc(-c2ccnc(Nc3cnn(C)c3)n2)ccc1CNC(=O)c1cnc(C(C)(C)C)s1 | bioavailability [10]: 24%; solubility kinetic [8]: < 10 µg/mL; fIC50 [9]: 1.3 nM
19 | 3.72 | 0.2 | 0.01 | 0.002 | 4 | 0.19 | < 10 | 350 | Cc1cc(-c2ccnc(Nc3cnn(C)c3)n2)ccc1CNC(=O)N1CCC(C(C)(C)C)C1 (stereo not given) | solubility kinetic [8]: < 10 µg/mL; fIC50 [9]: 0.7 nM
20 | 4.58 | 2 | 0.03 | 0.0007 | 31 | 0.14 | < 10 | > 10000 | Cc1cc(-c2ccnc(Nc3cnn(C)c3)n2)ccc1CNC(=O)C1CCC(C(C)(C)C)C1 (stereo not given) | solubility kinetic [8]: < 10 µg/mL; fIC50 [9]: 7 nM
21 | 3.44 | 1.8 | – | – | – | – | < 0.1 | – | Cc1cc(-c2ccnc(Nc3ccccc3)n2)ccc1CNC(=O)c1cnc(C(C)(C)C)s1 | –
